What was measured:
Mus sp. [1] = assay: (§1) Anticonvulsant activity was evaluated by rotarod toxicity test and was determined 30 min after subcutaneous administration; format: organism-based; details: in vivo, sc, 0.5 h
Mus sp. [2] = assay: Number of animals protected out of 1 was evaluated by maximal electroshock induced convulsion test at 30 min after subcutaneous administration of >300 mg/kg; format: functional
In short: (§2)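 Preliminary screen in small groups of mice (1-4) at 30, 100 and 300 mg/kg. Protection against MES or scMet convulsions, or rotorod toxicity, was scored at 30 min and 4 h after dosing. The smallest dose giving activity was recorded for each test.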

Mus sp. [3] = assay: Number of animals protected out of 4 was evaluated by rotarod toxicity test and was determined 30 min t 30 min after subcutaneous administration of >300 mg/kg; format: functional; in short: as §2
Mus sp. [4] = assay: Anticonvulsant activity was evaluated by metrazole-induced convulsion test and was determined 30 min after subcutaneous administration; format: functional
In short: (§3)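 Secondary evaluation in mice. Compound was given intraperitoneally in 30% polyethylene glycol 400. Median effective dose (ED50) was determined against maximal electroshock (MES) or subcutaneous Metrazol (scMet) convulsions. Median toxic dose (TD50) was determined by the rotorod test. All were read 30 min after dosing.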

Mus musculus [5] = assay: Number of animal protected out of 1 was evaluated by metrazole-induced convulsion test at 30 min after subcutaneous administration of >300 mg/kg; format: functional; in short: as §2
Mus sp. [6] = assay: Anticonvulsant activity was evaluated by maximal electroshock induced convulsion test and was determined 30 min after subcutaneous administration; format: functional
Mus musculus [7] = assay: Anticonvulsant activity was evaluated by maximal electroshock induced convulsion test after subcutaneous administration; format: functional; details: sc
Mus musculus [8] = assay: Number of animals protected out of 4 was evaluated by maximal electroshock induced convulsion test at 30 min after subcutaneous administration of >300 mg/kg; format: functional; in short: as §2
[9] = Anticonvulsant activity was evaluated by rotarod toxicity test after subcutaneous administration; format: organism-based; details: mouse, in vivo, sc
Mus musculus [10] = assay: Anticonvulsant activity was evaluated by metrazole-induced convulsion test after subcutaneous administration; format: functional; details: sc; in short: as §3
Mus musculus [11] = assay: Number of animal protected out of 1 was evaluated by metrazole-induced convulsion test at 30 min after subcutaneous administration of 30 mg/kg; format: functional; in short: as §2
Mus musculus [12] = assay: Number of animals protected out of 1 was evaluated by maximal electroshock induced convulsion test at 30 min after subcutaneous administration of 300 mg/kg; format: functional; in short: as §2
Mus musculus [13] = assay: Number of animals protected out of 1 was evaluated by rotarod toxicity test and was determined 30 min t 30 min after subcutaneous administration of >300 mg/kg; format: functional
[14] = as §1; format: organism-based; details: mouse, in vivo, sc
Mus musculus [15] = assay: Number of animal protected out of 4 was evaluated by metrazole-induced convulsion test at 30 min after subcutaneous administration of >300 mg/kg; format: functional; in short: as §2
Mus musculus [16] = assay: Anticonvulsant activity was evaluated by rotarod toxicity test and was determined 30 min after administration; format: organism-based; details: in vivo, 0.5 h; in short: as §3
[17] = Anticonvulsant activity was evaluated by rotarod toxicity test after subcutaneous administration.; format: organism-based; details: mouse, in vivo, sc
Mus musculus [18] = assay: Anticonvulsant activity was evaluated by maximal electroshock induced convulsion test after subcutaneous administration.; format: functional; details: sc

Row | Compound | Activity (Mus sp. [1]) [mg/kg] | No. of animals protected (Mus sp. [2]) | No. of animals protected (Mus sp. [3]) | Activity (Mus sp. [4]) [mg/kg] | No. of animals protected (Mus musculus [5]) | Activity (Mus sp. [6]) [mg/kg] | ED50 (Mus musculus [10]) [mg/kg] | also measured
1 | CCC(O)(C(=O)NC)c1ccccc1 (centres undefined) | > 300 | 1 | 0 | >300 | 0 | 300 | – | –
2 | O=C(CCl)N1CCCC(O)(c2ccccc2)C1=O (centres undefined) | > 300 | – | – | >300 | – | >300 | – | –
3 | CCC(OCc1ccccc1)(C(=O)NC)c1ccccc1 (centres undefined) | > 300 | 0 | 0 | >300 | 0 | >300 | – | –
4 | CCOC(=O)N1CCCC(Cl)(c2ccccc2)C1=O (centres undefined) | > 300 | – | – | 300 | – | >300 | – | –
5 | CCOC(=O)N1CCCC(OC)(c2ccccc2)C1=O (centres undefined) | > 300 | – | 0 | 300 | 1 | 300 | 124 | ED50 (Mus musculus [7]): 225 mg/kg; No. of animals protected (Mus musculus [8]): 2; TD50 [9]: > 300 mg/kg
6 | CCOC(=O)N1CCCC(O)(c2ccccc2)C1=O (centres undefined) | > 300 | – | 0 | 30 | – | 300 | 124 | ED50 (Mus musculus [7]): 132 mg/kg; No. of animals protected (Mus musculus [11]): 1; No. of animals protected (Mus musculus [12]): 1; TD50 [9]: 451 mg/kg
7 | CCOC(=O)NCCCC(O)(C(=O)OC)c1ccccc1 (centres undefined) | > 300 | 0 | – | >300 | 0 | >300 | – | No. of animals protected (Mus musculus [13]): 0
8 | CCOC(=O)N1CCCC(c2ccccc2)C1=O (centres undefined) | > 300 | 0 | 0 | >300 | 0 | >300 | – | –
9 | COC1(c2ccccc2)CCCNC1=O (centres undefined) | 300 | 1 | 4 | 300 | – | 100 | 49.6 | ED50 (Mus musculus [7]): 121 mg/kg; TD50 at 0.5 h [14]: 239 mg/kg; No. of animals protected (Mus musculus [15]): 4
10 | CN1CCCC(O)(c2ccccc2)C1=O (centres undefined) | – | 1 | 0 | 300 | – | 100 | 128 | Activity (Mus musculus [16]): > 300 mg/kg; ED50 (Mus musculus [7]): 84.4 mg/kg; No. of animals protected (Mus musculus [15]): 4; TD50 [9]: 350 mg/kg
11 | CCOC(=O)N1CCCC(OCC2CCCCC2)(c2ccccc2)C1=O (centres undefined) | > 300 | 0 | 0 | >300 | 0 | >300 | – | –
12 | CCOC(=O)N(C)C(=O)C(CC)(OCc1ccccc1)c1ccccc1 (centres undefined) | > 300 | 0 | – | >300 | 0 | >300 | – | No. of animals protected (Mus musculus [13]): 0
13 | O=C1NCCCC1(O)c1ccccc1 (centres undefined) | > 300 | 0 | 0 | >300 | 0 | >300 | – | –
14 | CCOC(=O)N1CCCC(N)(c2ccccc2)C1=O (centres undefined) | – | 1 | 4 | 300 | 1 | 300 | – | Activity (Mus musculus [16]): 300 mg/kg
15 | CCCC(C)OC(=O)N1CCCC(O)(c2ccccc2)C1=O (centres undefined) | > 300 | 1 | 0 | 300 | – | 300 | – | No. of animals protected (Mus musculus [15]): 1
16 | O=C(CCCl)NCc1ccccc1 [BECLAMIDE] | – | – | – | – | – | – | 117 | ED50 (Mus musculus [7]): 185 mg/kg; TD50 [9]: 278 mg/kg
17 | CCCC(CCC)C(=O)O [VALPROIC ACID] | – | – | – | – | – | – | 149 | –
18 | CCOC(=O)N1CCCC(OC(C)=O)(c2ccccc2)C1=O (centres undefined) | – | 0 | 0 | >300 | 0 | >300 | – | Activity (Mus musculus [16]): > 300 mg/kg
19 | NC(=O)NC(=O)Cc1ccccc1 [PHENACEMIDE] | – | – | – | – | – | – | – | TD50 [17]: 421 mg/kg; ED50 (Mus musculus [18]): 87.3 mg/kg
20 | O=C(CBr)OC1(c2ccccc2)CCCNC1=O (centres undefined) | – | – | – | 300 | – | >300 | – | Activity (Mus musculus [16]): > 300 mg/kg
21 | CCCC(C)(COC(N)=O)COC(N)=O [MEPROBAMATE] | – | – | – | – | – | – | 31.5 | ED50 (Mus musculus [7]): 120 mg/kg; TD50 [17]: 125 mg/kg
